pEC50, pIC50, pKi: −log10 of the molar value. One block for each compound: values may come before it.
Assays:
[1] = tested on: Mus musculus; experiment: In vivo anticonvulsant activity determined as icv dose that blocked 3,5-DHPG induced clonic seizures induced in DBA/2 mice; type: functional; details: central
[2] = tested on: Mus musculus; experiment: In vivo anticonvulsant activity determined as icv dose that blocked clonic seizures induced in DBA/2 mice by audiogenic stimuli; type: functional; details: central
In short: (§1)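 Male DBA/2 mice (6–12 g, 22–26 days old) received icv drug or vehicle (10 μL, 1 mm anterior to bregma, 1 mm lateral, 3 mm depth) under light ether anaesthesia. Drug was dissolved in DMSO, pH 7.3–7.7 with phosphate buffer. 45 min later, 110 dB bell for 60 s; wild running, clonus, tonic extension scored.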

[3] = tested on: Mus musculus; experiment: In vivo anticonvulsant activity determined as icv dose that blocked tonic seizures induced by audiogenic stimuli in DBA/2 mice after pretreatment with D-serine; type: functional; details: central
[4] = tested on: Mus musculus; experiment: In vivo anticonvulsant activity determined as icv dose that blocked tonic seizures induced in DBA/2 mice by audiogenic stimuli; type: functional; details: central; in short: as §1
[5] = tested on: Mus musculus; experiment: In vivo anticonvulsant activity determined as icv dose that blocked 3,5-DHPG induced tonic seizures induced in DBA/2 mice after; type: functional; details: central
[6] = tested on: Mus musculus; experiment: In vivo anticonvulsant activity determined as icv dose that blocked clonic seizures induced by audiogenic stimuli in DBA/2 mice after pretreatment with D-serine; type: functional; details: central
[7] = tested on: Mus musculus; experiment: In vivo anticonvulsant activity determined as icv dose that blocked NMDA-induced clonic seizures induced in DBA/2 mice; type: functional; details: central
In short: (§2)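 DBA/2 mice, n = 10 per group, were dosed with drug in DMSO buffered to pH 7.3–7.7, then given icv NMDA: 18.7 nmol/mouse for tonic extension or 1.9 nmol/mouse for clonic seizures. ED50 by Litchfield–Wilcoxon, 95% confidence limits.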

[8] = tested on: Mus musculus; experiment: In vivo anticonvulsant activity determined as icv dose that blocked NMDA-induced tonic seizures induced in DBA/2 mice after ip administration; type: functional; in short: as §2
[9] = tested on: Mus musculus; experiment: In vivo anticonvulsant activity determined as potency that blocked NMDA-induced tonic seizures induced in DBA/2 mice; type: functional
[10] = tested on: Mus musculus; experiment: In vivo anticonvulsant activity determined as potency that blocked clonic seizures induced in DBA/2 mice by audiogenic stimuli; type: functional
[11] = tested on: Mus musculus; experiment: In vivo anticonvulsant activity determined as potency that blocked tonic seizures induced in DBA/2 mice by audiogenic stimuli; type: functional
[12] = tested on: Mus musculus; experiment: In vivo anticonvulsant activity determined as potency that blocked NMDA-induced clonic seizures induced in DBA/2 mice; type: functional
[13] = tested on: Mus musculus; experiment: In vivo anticonvulsant activity determined as potency that blocked tonic seizures induced by audiogenic stimuli in DBA/2 mice after pretreatment with D-serine; type: functional
In short: (§3)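 DBA/2 mice pretreated with D-serine (300 nmol/mouse, icv) 30 min […], then tested for audiogenic seizures (110 dB sound, clonic/tonic phases scored).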

[14] = tested on: Mus musculus; experiment: In vivo anticonvulsant activity determined as potency that blocked clonic seizures induced by audiogenic stimuli in DBA/2 mice after pretreatment with D-serine; type: functional; in short: as §3
[15] = species on record: Rattus norvegicus; experiment: Antagonist activity against responses induced by 10 uM NMDA tested in rat cortical slice model; type: functional
In short: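 Rat cortical slices; antagonism of responses induced by 10 μM NMDA, agonist applied for a further 90 s; IC50 derived.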

[16] = tested on: Mus musculus; experiment: In vivo anticonvulsant activity determined as ip dose that blocked NMDA-induced clonic seizures induced in DBA/2 mice; type: functional
[17] = biological target: Glutamate NMDA receptor; experiment: In vitro binding affinity for rat cortical membrane N-methyl-D-aspartate glutamate receptor determined using [3H]CPP as radioligand
[18] = biological target: T1, Metabotropic glutamate receptor 4 (Rattus norvegicus, UniProt P31423); experiment: Inhibitory constant against cloned rat Metabotropic glutamate receptor 4 expressed in Chinese Hamster Ovary (CHO) cells; type: cell-based
In short: (§4)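 Cloned rat mGluR1α, mGluR2, mGluR4a or mGluR5a stably expressed in CHO cell lines; cells maintained and tested by a previously described procedure.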

[19] = biological target: Metabotropic glutamate receptor 2 (Rattus norvegicus) (UniProt P31421); experiment: Activity tested at cloned rat mGluR2 receptor expressed in Chinese Hamster Ovary (CHO) cells at 1 mM concentration; type: functional, cell-based
In short: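 Cloned rat mGluR2 in CHO cells; test compound at 1 mM, also checked for inhibition of the response to 30 μM Glu.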

[20] = biological target: T2, Glutamate receptor ionotropic, AMPA (Rattus norvegicus, UniProt P19490+P19491+P19492+P19493); experiment: In vitro binding affinity for rat cortical membrane Ionotropic glutamate receptor AMPA determined using [3H]AMPA as radioligand
[21] = tested on: Mus musculus; experiment: In vivo anticonvulsant activity determined as ip dose that blocked clonic seizures induced in DBA/2 mice by audiogenic stimuli; type: functional
In short: (§5)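 Male DBA/2 mice (6–12 g, 22–26 days old) given drug or vehicle ip (DMSO, pH 7.3–7.7 with phosphate buffer). After 45 min, a 110 dB sound for 60 s or until clonus; seizures scored (wild running, clonic, tonic, respiratory arrest).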

[22] = biological target: Glutamate receptor ionotropic, kainate; experiment: In vitro binding affinity for rat cortical membrane KA receptor determined using [3H]KA as radioligand
[23] = biological target: Metabotropic glutamate receptor 1 (Rattus norvegicus, UniProt P23385); experiment: Inhibitory constant against cloned rat Metabotropic glutamate receptor 1 expressed in Chinese Hamster Ovary (CHO) cells; type: cell-based; in short: as §4
[24] = tested on: Mus musculus; experiment: In vivo anticonvulsant activity determined as ip dose that blocked clonic seizures induced by audiogenic stimuli in DBA/2 mice after pretreatment with D-serine; type: functional; in short: as §3
[25] = tested on: Mus musculus; experiment: In vivo anticonvulsant activity determined as ip dose that blocked NMDA-induced tonic seizures induced in DBA/2 mice after ip administration; type: functional
[26] = tested on: Mus musculus; experiment: In vivo anticonvulsant activity determined as ip dose that blocked 3,5-DHPG induced clonic seizures induced in DBA/2 mice; type: functional
In short: (§6)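 DBA/2 mice (n = 10 per group) given agent ip at 10–100 μmol/kg 15 min before icv DHPG (1.5 μmol); seizure-related activity observed for 90 min.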

[27] = tested on: Mus musculus; experiment: In vivo anticonvulsant activity determined as ip dose that blocked tonic seizures induced by audiogenic stimuli in DBA/2 mice after pretreatment with D-serine; type: functional; in short: as §3
[28] = tested on: Mus musculus; experiment: In vivo anticonvulsant activity determined as ip dose that blocked 3,5-DHPG induced tonic seizures induced in DBA/2 mice after; type: functional; in short: as §6
[29] = species on record: Rattus norvegicus; experiment: Agonist activity tested in rat cortical slice model; type: functional
In short: (§7)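 Rat cortical slice model; compounds tested up to 1000 μM both as agonists and as antagonists. Antagonism measured against responses to NMDA (10 μM), AMPA (5 μM) or KA (5 μM), agonist applied for a further 90 s.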

[30] = biological target: T1, Metabotropic glutamate receptor 4; experiment: Activity tested at cloned rat Metabotropic glutamate receptor 4 expressed in Chinese Hamster Ovary (CHO) cells; type: functional, cell-based; in short: as §4
[31] = biological target: T3, Metabotropic glutamate receptor 5 (Rattus norvegicus, UniProt P31424); experiment: Inhibitory constant against cloned rat Metabotropic glutamate receptor 5 expressed in Chinese Hamster Ovary (CHO) cells; type: cell-based; in short: as §4
[32] = tested on: Mus musculus; experiment: In vivo anticonvulsant activity determined as ip dose that blocked tonic seizures induced in DBA/2 mice by audiogenic stimuli; type: functional; in short: as §5
[33] = species on record: Rattus norvegicus; experiment: Percent inhibition of the response induced by 5 uM of AMPA at a concentration of 1 mM in rat; type: functional
[34] = biological target: Metabotropic glutamate receptor 2 (Rattus norvegicus, UniProt P31421); experiment: Activity tested at cloned rat mGluR2 receptor expressed in Chinese Hamster Ovary (CHO) cells; type: functional, cell-based
In short: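 Rat mGluR2 stably expressed in CHO cells, with cells maintained and tested as described in an earlier report. Agonism was assessed directly. Antagonism was assessed against a response to 30 μM Glu, with test compound at 1 mM.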

[35] = biological target: T3, Metabotropic glutamate receptor 5; experiment: Activity tested at cloned rat Metabotropic glutamate receptor 5 expressed in Chinese Hamster Ovary (CHO) cells; type: functional, cell-based
In short: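 Rat mGluR5a splice variant expressed in a CHO cell line. Compounds were tested for agonist and antagonist action at this receptor.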

[36] = tested on: Mus musculus; experiment: In vivo anticonvulsant activity determined as ip dose that blocked NMDA-induced tonic seizures induced in DBA/2 mice; type: functional
[37] = tested on: Mus musculus; experiment: In vivo anticonvulsant activity determined as ip dose that blocked 3,5-DHPG induced tonic seizures induced in DBA/2 mice; type: functional; in short: as §6
[38] = biological target: T2, Glutamate receptor ionotropic, AMPA; experiment: Binding affinity of compound was determined against Ionotropic glutamate receptor AMPA receptor, using radioligand [3H]- AMPA; type: protein-complex assay
[39] = species on record: Rattus norvegicus; experiment: Antagonist activity tested in rat cortical slice model; type: functional; in short: as §7

T3 sequence (P31424 whole entry): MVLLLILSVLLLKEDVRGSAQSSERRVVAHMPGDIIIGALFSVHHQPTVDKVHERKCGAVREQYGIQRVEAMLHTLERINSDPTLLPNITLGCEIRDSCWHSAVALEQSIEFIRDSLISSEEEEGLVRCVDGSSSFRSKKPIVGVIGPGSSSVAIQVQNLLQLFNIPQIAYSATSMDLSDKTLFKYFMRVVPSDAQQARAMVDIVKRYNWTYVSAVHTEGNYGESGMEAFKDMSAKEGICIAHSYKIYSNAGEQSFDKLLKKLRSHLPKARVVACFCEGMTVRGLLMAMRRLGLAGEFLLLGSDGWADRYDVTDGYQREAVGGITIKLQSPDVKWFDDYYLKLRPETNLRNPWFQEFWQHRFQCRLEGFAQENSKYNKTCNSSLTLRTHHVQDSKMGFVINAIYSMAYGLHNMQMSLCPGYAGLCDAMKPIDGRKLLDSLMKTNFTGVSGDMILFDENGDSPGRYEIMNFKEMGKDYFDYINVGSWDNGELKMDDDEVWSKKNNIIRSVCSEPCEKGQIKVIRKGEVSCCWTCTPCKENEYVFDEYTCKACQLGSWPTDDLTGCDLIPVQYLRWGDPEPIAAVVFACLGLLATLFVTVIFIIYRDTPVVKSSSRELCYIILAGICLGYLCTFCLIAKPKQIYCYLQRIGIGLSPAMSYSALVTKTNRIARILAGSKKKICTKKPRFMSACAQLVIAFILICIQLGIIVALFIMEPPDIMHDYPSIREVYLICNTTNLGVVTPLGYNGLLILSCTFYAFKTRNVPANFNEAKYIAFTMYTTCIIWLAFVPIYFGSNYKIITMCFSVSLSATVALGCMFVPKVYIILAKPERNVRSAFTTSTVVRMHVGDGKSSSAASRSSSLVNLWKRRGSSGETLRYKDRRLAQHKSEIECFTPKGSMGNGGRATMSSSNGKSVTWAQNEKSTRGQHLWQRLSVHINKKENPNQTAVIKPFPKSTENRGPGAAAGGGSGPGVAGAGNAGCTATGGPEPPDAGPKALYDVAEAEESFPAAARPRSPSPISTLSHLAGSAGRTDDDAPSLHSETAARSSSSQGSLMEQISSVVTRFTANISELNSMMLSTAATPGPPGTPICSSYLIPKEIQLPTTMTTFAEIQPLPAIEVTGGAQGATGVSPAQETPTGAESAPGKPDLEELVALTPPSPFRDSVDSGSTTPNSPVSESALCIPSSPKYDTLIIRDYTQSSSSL
T1 sequence (P31423 whole entry): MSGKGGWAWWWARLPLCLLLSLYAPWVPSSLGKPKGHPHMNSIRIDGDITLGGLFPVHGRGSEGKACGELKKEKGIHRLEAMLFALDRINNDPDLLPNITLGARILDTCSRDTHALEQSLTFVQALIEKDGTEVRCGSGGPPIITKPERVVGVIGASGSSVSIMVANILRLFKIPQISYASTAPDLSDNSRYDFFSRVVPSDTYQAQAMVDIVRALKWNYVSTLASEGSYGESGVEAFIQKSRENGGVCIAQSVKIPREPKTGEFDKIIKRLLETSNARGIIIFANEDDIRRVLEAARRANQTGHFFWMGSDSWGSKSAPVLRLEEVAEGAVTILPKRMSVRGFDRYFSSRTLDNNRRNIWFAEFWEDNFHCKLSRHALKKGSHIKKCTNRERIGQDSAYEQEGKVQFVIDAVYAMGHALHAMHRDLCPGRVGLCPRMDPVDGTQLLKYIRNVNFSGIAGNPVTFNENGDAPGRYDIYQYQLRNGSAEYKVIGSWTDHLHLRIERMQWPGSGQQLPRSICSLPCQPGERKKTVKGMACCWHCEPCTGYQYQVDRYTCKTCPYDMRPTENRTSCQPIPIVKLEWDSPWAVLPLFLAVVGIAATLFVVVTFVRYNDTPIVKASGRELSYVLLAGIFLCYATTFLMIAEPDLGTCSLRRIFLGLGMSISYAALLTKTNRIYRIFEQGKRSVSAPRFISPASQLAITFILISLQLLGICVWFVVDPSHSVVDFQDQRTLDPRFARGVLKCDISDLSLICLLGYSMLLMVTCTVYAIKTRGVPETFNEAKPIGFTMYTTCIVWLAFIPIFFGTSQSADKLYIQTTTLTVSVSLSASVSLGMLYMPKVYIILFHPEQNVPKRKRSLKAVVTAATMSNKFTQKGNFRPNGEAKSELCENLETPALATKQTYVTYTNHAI
Metabotropic glutamate receptor 2, sequence (P31421 whole entry): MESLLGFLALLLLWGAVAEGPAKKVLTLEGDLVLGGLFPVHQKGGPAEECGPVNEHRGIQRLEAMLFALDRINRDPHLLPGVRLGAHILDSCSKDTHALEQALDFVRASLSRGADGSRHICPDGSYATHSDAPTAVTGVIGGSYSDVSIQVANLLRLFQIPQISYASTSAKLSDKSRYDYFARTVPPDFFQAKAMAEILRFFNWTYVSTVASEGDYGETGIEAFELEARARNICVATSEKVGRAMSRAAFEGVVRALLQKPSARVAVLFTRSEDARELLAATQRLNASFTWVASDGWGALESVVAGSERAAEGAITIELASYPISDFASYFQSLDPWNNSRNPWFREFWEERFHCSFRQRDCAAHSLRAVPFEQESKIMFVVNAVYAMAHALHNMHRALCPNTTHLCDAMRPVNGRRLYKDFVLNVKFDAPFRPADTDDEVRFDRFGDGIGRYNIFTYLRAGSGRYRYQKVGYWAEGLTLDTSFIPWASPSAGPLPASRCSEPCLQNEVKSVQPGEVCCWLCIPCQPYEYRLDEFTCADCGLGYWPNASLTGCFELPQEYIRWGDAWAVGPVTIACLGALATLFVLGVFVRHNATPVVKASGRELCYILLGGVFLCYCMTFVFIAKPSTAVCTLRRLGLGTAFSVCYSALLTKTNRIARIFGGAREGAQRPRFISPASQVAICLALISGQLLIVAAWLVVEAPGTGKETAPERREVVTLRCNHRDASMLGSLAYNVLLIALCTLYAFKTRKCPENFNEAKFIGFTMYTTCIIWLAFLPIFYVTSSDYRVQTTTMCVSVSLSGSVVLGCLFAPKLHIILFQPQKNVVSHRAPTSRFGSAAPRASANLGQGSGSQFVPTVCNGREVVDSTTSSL
Metabotropic glutamate receptor 1, sequence (P23385 whole entry): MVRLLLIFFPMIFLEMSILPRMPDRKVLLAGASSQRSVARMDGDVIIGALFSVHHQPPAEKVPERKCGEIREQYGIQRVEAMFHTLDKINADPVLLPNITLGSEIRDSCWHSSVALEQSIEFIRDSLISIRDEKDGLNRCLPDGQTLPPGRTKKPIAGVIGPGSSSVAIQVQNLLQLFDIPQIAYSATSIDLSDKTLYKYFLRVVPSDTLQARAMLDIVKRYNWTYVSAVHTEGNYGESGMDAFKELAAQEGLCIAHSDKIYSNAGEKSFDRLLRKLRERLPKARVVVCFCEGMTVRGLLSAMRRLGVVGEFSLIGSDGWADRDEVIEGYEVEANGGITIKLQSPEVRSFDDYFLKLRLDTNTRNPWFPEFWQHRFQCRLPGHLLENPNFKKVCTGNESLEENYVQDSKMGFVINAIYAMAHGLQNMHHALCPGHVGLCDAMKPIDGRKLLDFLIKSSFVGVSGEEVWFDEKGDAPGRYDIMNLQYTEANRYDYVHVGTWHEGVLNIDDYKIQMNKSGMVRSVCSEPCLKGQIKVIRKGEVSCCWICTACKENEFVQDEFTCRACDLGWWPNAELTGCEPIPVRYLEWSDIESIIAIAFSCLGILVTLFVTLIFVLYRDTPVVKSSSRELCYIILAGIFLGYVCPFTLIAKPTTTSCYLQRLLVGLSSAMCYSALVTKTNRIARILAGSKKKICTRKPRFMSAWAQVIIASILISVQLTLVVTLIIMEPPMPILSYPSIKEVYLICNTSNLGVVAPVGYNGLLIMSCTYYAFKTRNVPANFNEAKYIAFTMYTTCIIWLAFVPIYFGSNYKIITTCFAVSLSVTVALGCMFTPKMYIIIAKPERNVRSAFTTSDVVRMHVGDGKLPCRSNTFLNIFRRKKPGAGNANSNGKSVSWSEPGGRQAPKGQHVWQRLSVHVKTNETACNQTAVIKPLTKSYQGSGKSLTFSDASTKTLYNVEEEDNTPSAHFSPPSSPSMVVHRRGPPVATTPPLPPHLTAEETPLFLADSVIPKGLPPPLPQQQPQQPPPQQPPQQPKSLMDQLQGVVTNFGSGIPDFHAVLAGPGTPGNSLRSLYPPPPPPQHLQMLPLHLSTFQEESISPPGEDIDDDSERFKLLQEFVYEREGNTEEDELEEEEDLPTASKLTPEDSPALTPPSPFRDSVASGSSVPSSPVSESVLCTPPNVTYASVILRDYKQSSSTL
Metabotropic glutamate receptor 2 (Rattus norvegicus), sequence (P31421 19-872 limits assumed): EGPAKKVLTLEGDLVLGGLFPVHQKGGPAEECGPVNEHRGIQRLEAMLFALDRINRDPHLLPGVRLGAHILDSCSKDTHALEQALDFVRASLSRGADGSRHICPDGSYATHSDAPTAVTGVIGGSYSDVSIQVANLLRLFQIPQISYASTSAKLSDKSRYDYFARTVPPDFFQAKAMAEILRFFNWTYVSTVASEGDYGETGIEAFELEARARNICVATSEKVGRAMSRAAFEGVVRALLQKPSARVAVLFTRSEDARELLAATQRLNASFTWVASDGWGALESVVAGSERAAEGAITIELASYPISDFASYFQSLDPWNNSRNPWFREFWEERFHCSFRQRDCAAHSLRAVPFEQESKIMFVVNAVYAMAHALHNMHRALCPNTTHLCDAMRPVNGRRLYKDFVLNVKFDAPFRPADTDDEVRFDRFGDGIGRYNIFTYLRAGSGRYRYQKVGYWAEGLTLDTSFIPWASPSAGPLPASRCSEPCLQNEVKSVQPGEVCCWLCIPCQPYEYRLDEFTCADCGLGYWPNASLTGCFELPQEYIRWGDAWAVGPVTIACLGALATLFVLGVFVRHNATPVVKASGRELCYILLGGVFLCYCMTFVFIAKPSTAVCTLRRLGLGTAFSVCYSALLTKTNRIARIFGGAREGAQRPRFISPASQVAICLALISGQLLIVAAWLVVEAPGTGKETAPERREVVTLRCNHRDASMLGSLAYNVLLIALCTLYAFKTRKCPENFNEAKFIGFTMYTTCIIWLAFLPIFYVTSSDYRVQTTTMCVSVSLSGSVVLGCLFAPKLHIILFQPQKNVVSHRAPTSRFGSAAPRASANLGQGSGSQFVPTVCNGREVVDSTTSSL

SMILES: CC(C)OC(=O)Nc1cccc(Cl)c1 [CHLORPROPHAM]
ED50 [1]: 8.7 µmol/kg | ED50 [2]: 5.6 µmol/kg | ED50 [3]: 2.8 µmol/kg | ED50 [4]: 2.6 µmol/kg | ED50 [5]: 6.9 µmol/kg | ED50 [6]: 5.2 µmol/kg | ED50 [7]: 41 µmol/kg | ED50 [8]: 22 µmol/kg

SMILES: NC(=O)OCC(COC(N)=O)c1ccccc1 [FELBAMATE]
ED50 [9]: 51 µmol/kg | ED50 [10]: 204 µmol/kg | ED50 [11]: 97 µmol/kg | ED50 [12]: 122 µmol/kg | ED50 [13]: 328 µmol/kg | ED50 [14]: 674 µmol/kg

pIC50 [15]: 4.85 | pIC50 [17]: 6.31 | pKi [18]: < 3.00 | Activation [19]: 36% | pIC50 [20]: < 4.00 | pIC50 [22]: < 4.00 | pKi [23]: 4.03 | pEC50 [29]: < 3.00 | pEC50 [30]: < 3.00 | pKi [31]: 3.19
SMILES: N[C@@]1(C(=O)O)C[C@@H]2ON=C(C(=O)O)[C@@H]2C1 (racemic)
ED50 [16]: 54 µmol/kg | ED50 [21]: 28 µmol/kg | ED50 [24]: 33 µmol/kg | ED50 [25]: 39 µmol/kg | ED50 [26]: 70 µmol/kg | ED50 [27]: 27 µmol/kg | ED50 [28]: 45 µmol/kg | ED50 [32]: 22 µmol/kg | Inhibition [33]: 32%

SMILES: O=C(O)c1cc(O)c2c(Cl)cc(Cl)cc2n1
ED50 [1]: 14 µmol/kg | ED50 [2]: 2.4 µmol/kg | ED50 [3]: 8.5 µmol/kg | ED50 [4]: 2.2 µmol/kg | ED50 [5]: 11 µmol/kg | ED50 [6]: 12 µmol/kg | ED50 [7]: 26 µmol/kg | ED50 [8]: 22 µmol/kg

pIC50 [17]: 7.40
SMILES: O=C(O)[C@H]1CN(C/C=C/P(=O)(O)O)CCN1 [MIDAFOTEL]
ED50 [16]: 17 µmol/kg | ED50 [21]: 1.8 µmol/kg | ED50 [24]: 2.5 µmol/kg | ED50 [25]: 11 µmol/kg | ED50 [26]: 8.6 µmol/kg | ED50 [27]: 1.2 µmol/kg | ED50 [28]: 6.8 µmol/kg | ED50 [32]: 0.79 µmol/kg

SMILES: O=C1NC(=O)C(c2ccccc2)(c2ccccc2)N1 [PHENYTOIN]
ED50 [9]: 2.2 µmol/kg | ED50 [10]: 9.1 µmol/kg | ED50 [11]: 7.3 µmol/kg | ED50 [12]: 31 µmol/kg | ED50 [13]: 8.7 µmol/kg | ED50 [14]: 11 µmol/kg

SMILES: N[C@@]1(C(=O)O)CC[C@@H](C(=O)O)C1 (racemic)
pEC50 [34]: 5.70 | pEC50 [30]: 3.10 | pEC50 [35]: 4.64

SMILES: CCCC(CCC)C(=O)O [VALPROIC ACID]
ED50 [9]: 498 µmol/kg | ED50 [10]: 258 µmol/kg | ED50 [11]: 187 µmol/kg | ED50 [12]: 878 µmol/kg | ED50 [13]: 205 µmol/kg | ED50 [14]: 275 µmol/kg

SMILES: N[C@H](CCCP(=O)(O)O)C(=O)O
pIC50 [17]: 6.06

pIC50 [17]: < 4.00 | pKi [18]: < 3.00 | pIC50 [22]: < 4.00 | pKi [23]: 4.57 | pEC50 [34]: 4.80 | pEC50 [29]: < 3.00 | pIC50 [38]: < 4.00 | pEC50 [30]: < 3.00 | pKi [31]: 3.36 | pIC50 [39]: < 3.00
SMILES: N[C@]1(C(=O)O)C[C@@H]2ON=C(C(=O)O)[C@@H]2C1 (racemic)
ED50 [36]: 91 µmol/kg | ED50 [21]: 42 µmol/kg | ED50 [37]: 84 µmol/kg | ED50 [24]: 41 µmol/kg | ED50 [27]: 24 µmol/kg | ED50 [32]: 25 µmol/kg

SMILES: N[C@@H](CCCP(=O)(O)O)C(=O)O
pIC50 [17]: 4.54
